Assay results published in ChEMBL document CHEMBL1156688, “Synthesis and biological activities of a series of 4,5-diaryl-3-hydroxy-2(5H)-furanones” (Eur J Med Chem, 2008).

Columns and labels:
[1] = Antioxidant activity assessed as inhibition of peroxynitrite-induced evans blue bleaching at 50 uM; assay type: functional; design: scale not given: the % may be the effect or the level left
Outline: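 Room-temperature assay in 50 mM phosphate-buffered saline, pH 7.4, containing 0.1 mM diethylenetriaminepentaacetic acid, 90 mM NaCl and 5 mM KCl. Test compound, Evans Blue ([…] as printed) and peroxynitrite ([…] as printed) were mixed rapidly. Bleaching was read at 608 nm. Blanks held DMF alone or peroxynitrite degraded for 5 min.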

[2] = molecular target: Human immunodeficiency virus type 1 integrase (Human immunodeficiency virus 1, UniProt Q7ZJM1); assay: Inhibition of HIV1 integrase
Chain of Human immunodeficiency virus type 1 integrase (Q7ZJM1 whole entry): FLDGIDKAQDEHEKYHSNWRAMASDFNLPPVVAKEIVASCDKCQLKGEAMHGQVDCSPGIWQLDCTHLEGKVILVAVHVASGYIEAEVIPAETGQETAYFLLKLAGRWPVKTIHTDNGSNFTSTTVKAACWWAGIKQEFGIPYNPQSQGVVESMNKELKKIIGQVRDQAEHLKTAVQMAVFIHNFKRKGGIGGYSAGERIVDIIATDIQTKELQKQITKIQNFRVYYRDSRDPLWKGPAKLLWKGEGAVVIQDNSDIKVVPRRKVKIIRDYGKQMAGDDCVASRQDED
Outline: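 Wild-type HIV-1 integrase (1 pmol) was tested in a 3′-processing reaction with 0.025 pmol labelled U5A/U5B double-stranded DNA substrate. Buffer was 20 mM Hepes pH 7.2, 10 mM MgCl2, 25 mM NaCl and 1 mM DTT. Oligonucleotides were gel-purified on 18% denaturing acrylamide/urea.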

[3] = molecular target: T1, Polyunsaturated fatty acid 5-lipoxygenase (Homo sapiens) (UniProt P09917); assay: Inhibition of 5LOX in human whole blood assessed as inhibition of calcium ionophore A-stimulated 5-HETE production at 10 uM; assay type: tissue-based; design: scale not given: the % may be the effect or the level left
T1 sequence (whole entry): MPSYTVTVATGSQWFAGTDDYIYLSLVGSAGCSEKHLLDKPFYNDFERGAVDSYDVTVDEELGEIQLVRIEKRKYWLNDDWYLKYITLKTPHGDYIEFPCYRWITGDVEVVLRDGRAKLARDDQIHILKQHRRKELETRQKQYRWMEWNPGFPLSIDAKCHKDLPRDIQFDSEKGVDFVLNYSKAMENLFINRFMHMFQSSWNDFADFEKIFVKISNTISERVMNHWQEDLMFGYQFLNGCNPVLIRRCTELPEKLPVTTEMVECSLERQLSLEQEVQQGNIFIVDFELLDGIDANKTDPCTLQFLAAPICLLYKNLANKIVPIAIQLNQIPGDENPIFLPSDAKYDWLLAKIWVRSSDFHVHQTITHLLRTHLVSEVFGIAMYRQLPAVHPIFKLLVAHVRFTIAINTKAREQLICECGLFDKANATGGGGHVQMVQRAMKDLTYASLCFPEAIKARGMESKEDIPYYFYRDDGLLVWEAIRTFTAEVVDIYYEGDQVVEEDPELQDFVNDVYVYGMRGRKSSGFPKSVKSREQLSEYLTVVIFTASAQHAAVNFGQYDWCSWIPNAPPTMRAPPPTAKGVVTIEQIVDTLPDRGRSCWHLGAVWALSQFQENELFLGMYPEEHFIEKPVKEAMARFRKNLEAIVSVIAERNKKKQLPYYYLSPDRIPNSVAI
Outline: (§1)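 Fresh heparinized blood from normal volunteers, in 1 mL aliquots, was preincubated 15 min at 37 °C with compound or DMSO vehicle. It was then stimulated with calcium ionophore A23187 for 30 min at 37 °C. Eicosanoids were extracted into ethyl acetate, dried under nitrogen and redissolved in mobile phase. 5-HETE was quantified by reversed-phase HPLC with UV detection.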

[4] = DPPH radical scavenging activity assessed as ratio of drug concentration to DPPH concentration producing 50% decrease in DPPH after 5 mins; assay type: functional
Outline: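 DPPH decay was followed spectrophotometrically at 515 nm, read every 0.02 min, starting from about […] DPPH. ECR50 is the ratio of antioxidant to DPPH concentration giving a 50% fall in DPPH; the methods state 6 min of reaction. Trolox and ascorbic acid served as references.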

[5] = molecular target: Prostaglandin G/H synthase 1 (Homo sapiens) (UniProt P23219); assay: Inhibition of COX1 at 100 uM
[6] = molecular target: T1, Polyunsaturated fatty acid 5-lipoxygenase (Homo sapiens); assay: Inhibition of 5LOX in human whole blood assessed as inhibition of calcium ionophore A-stimulated 5-HETE production at 100 uM; assay type: tissue-based; design: scale not given: the % may be the effect or the level left; outline: as §1
PC-3 [7] = assay: Antiproliferative activity against human PC3 cells at 10 uM after 72 hrs by MTT assay; assay type: functional; settings: PC-3, 72 h
Outline: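 PC3 cells were grown in RPMI 1640 with 10% fetal calf serum at 37 °C under 5% CO2. They were plated at 1.8 × 10^4 cells/well and grown 3 days, then serum-starved 24 h to synchronize. Compounds were added in medium with less than 0.1% DMSO. Growth was estimated by colorimetric MTT after 72 h.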

PC-3 [8] = assay: Antiproliferative activity against human PC3 cells after 72 hrs by MTT assay; settings: PC-3, 72 h

**Q.** For `O=C1OC(c2ccc(OCc3ccccc3)cc2)C(c2ccc(F)cc2)=C1O` (configuration not stated), which Activity [1] is on record?
**A.** Its Activity is 0%.

**Q.** And the IC50 [2]?
**A.** The IC50 was greater than 300 µM.

**Q.** And the Activity [3]?
**A.** The Activity was 0%.

**Q.** With `O=C1OC(c2cc(OCc3ccccc3)cc(OCc3ccccc3)c2)C(c2ccc(O)cc2)=C1O` (configuration not stated) as the compound, how does the Activity [1] read?
**A.** Its Activity is 10.4%.

**Q.** And the Ratio [4]?
**A.** The Ratio was 0.65.

**Q.** And the IC50 [2]?
**A.** Its IC50 is greater than 300 µM.

**Q.** And the Activity [3]?
**A.** The Activity was 32%.

**Q.** For `O=C1OC(c2ccccc2)C(c2ccc(O)cc2)=C1O` (configuration not stated), which Activity [1] is on record?
**A.** The Activity was 29.4%.

**Q.** What about the Ratio [4] of the same compound?
**A.** Its Ratio is 0.49.

**Q.** And the inhibition [5]?
**A.** Its inhibition is 32.9%.

**Q.** What about the IC50 [2] of the same compound?
**A.** The IC50 was greater than 300 µM.

**Q.** And the Activity [6]?
**A.** Its Activity is 18.6%.

**Q.** What about the Activity [3] of the same compound?
**A.** Its Activity is 0%.

**Q.** For `O=C1OC(c2cc(O)cc(O)c2)C(c2ccc(F)cc2)=C1O` (configuration not stated), which Activity [1] is on record?
**A.** The Activity was 40.9%.

**Q.** And the inhibition at 10 µM (PC-3 [7])?
**A.** The inhibition at 10 µM was 0%.

**Q.** What about the IC50 [2] of the same compound?
**A.** Its IC50 is 92 µM.

**Q.** What about the Activity [6] of the same compound?
**A.** The Activity was 10.7%.

**Q.** What about the Activity [3] of the same compound?
**A.** The Activity was 0%.

**Q.** With `O=C1OC(c2ccc(O)cc2)C(c2ccc(O)cc2)=C1O` (configuration not stated) as the compound, how does the Activity [1] read?
**A.** The Activity was 44.9%.

**Q.** And the Ratio [4]?
**A.** The Ratio was 0.32.

**Q.** What about the inhibition at 10 µM (PC-3 [7]) of the same compound?
**A.** The inhibition at 10 µM was 0%.

**Q.** What about the IC50 [2] of the same compound?
**A.** Its IC50 is 220 µM.

**Q.** And the Activity [6]?
**A.** Its Activity is 27.8%.

**Q.** What about the Activity [3] of the same compound?
**A.** The Activity was 0%.

**Q.** What does the source list for `O=C1OC(c2cc(O)cc(O)c2)C(c2ccc(O)cc2)=C1O` (configuration not stated)?
**A.** Activity [1]: 33.1%; Ratio [4]: 0.47; inhibition at 10 µM (PC-3 [7]): 39%; IC50 [2]: 22 µM; Activity [6]: 11.6%; Activity [3]: 0%

**Q.** For `O=C1OC(c2ccc(O)c(O)c2)C(c2ccc(O)cc2)=C1O` (configuration not stated), which Activity [1] is on record?
**A.** Its Activity is 92%.

**Q.** What about the Ratio [4] of the same compound?
**A.** The Ratio was 0.25.

**Q.** What about the inhibition at 10 µM (PC-3 [7]) of the same compound?
**A.** The inhibition at 10 µM was 20%.

**Q.** And the IC50 [2]?
**A.** Its IC50 is 9.2 µM.

**Q.** And the Activity [6]?
**A.** Its Activity is 79.5%.

**Q.** What about the Activity [3] of the same compound?
**A.** The Activity was 35.4%.

**Q.** Which results are given for `Cc1c(C)c2c(c(C)c1O)CCC(C)(C(=O)O)O2` (configuration not stated)?
**A.** Activity [1]: 90%; Ratio [4]: 0.26

**Q.** With `O=C1OCC(c2ccc(O)cc2)=C1O` as the compound, how does the IC50 [2] read?
**A.** The IC50 was 3.6 µM.

**Q.** What does the source list for `O=C1OC(c2ccc(OCc3ccccc3)c(OCc3ccccc3)c2)C(c2ccc(O)cc2)=C1O` (configuration not stated)?
**A.** Activity [1]: 4.9%; Ratio [4]: 0.71; IC50 [2]: 1 µM; Activity [3]: 12.7%

**Q.** With `O=C1OC(c2cc(OCc3ccccc3)cc(OCc3ccccc3)c2)C(c2ccc(F)cc2)=C1O` (configuration not stated) as the compound, how does the Activity [1] read?
**A.** The Activity was 0%.

**Q.** And the IC50 [2]?
**A.** The IC50 was 30 µM.

**Q.** What about the Activity [3] of the same compound?
**A.** The Activity was 0%.

**Q.** With `Cc1ccc(-c2cc(C(F)(F)F)nn2-c2ccc(S(N)(=O)=O)cc2)cc1` [CELECOXIB] as the compound, how does the IC50 (PC-3 [8]) read?
**A.** Its IC50 is 48 µM.

**Q.** For `O=C1OC(c2ccc(OCc3ccccc3)cc2)C(c2ccc(O)cc2)=C1O` (configuration not stated), which Activity [1] is on record?
**A.** Its Activity is 0%.

**Q.** What about the Ratio [4] of the same compound?
**A.** Its Ratio is 0.3.

**Q.** What about the IC50 [2] of the same compound?
**A.** The IC50 was greater than 300 µM.

**Q.** What about the Activity [3] of the same compound?
**A.** The Activity was 0%.

**Q.** Which Activity [1] does the source give for `O=C1OC(c2ccc(OCc3ccccc3)c(OCc3ccccc3)c2)C(c2ccc(F)cc2)=C1O` (configuration not stated) here?
**A.** The Activity was 0%.

**Q.** What about the IC50 [2] of the same compound?
**A.** Its IC50 is 10 µM.

**Q.** And the Activity [3]?
**A.** The Activity was 0%.

**Q.** Which results are given for `O=C1OC(c2ccc(F)cc2)C(c2ccc(O)cc2)=C1O` (configuration not stated)?
**A.** Activity [1]: 46.5%; Ratio [4]: 0.27; inhibition [5]: 16.4%; IC50 [2]: > 300 µM; Activity [6]: 16.4%; Activity [3]: 0%

**Q.** Which results are given for `O=C1O[C@H]([C@@H](O)CO)C(O)=C1O`?
**A.** Activity [1]: 83.6%; Ratio [4]: 0.26

**Q.** For `O=C1OC(c2ccc(O)cc2)C(c2ccc(F)cc2)=C1O` (configuration not stated), which Activity [1] is on record?
**A.** Its Activity is 0%.

**Q.** What about the inhibition at 10 µM (PC-3 [7]) of the same compound?
**A.** Its inhibition at 10 µM is 31%.

**Q.** What about the IC50 [2] of the same compound?
**A.** Its IC50 is 300 µM.

**Q.** And the Activity [6]?
**A.** The Activity was 0%.

**Q.** What about the Activity [3] of the same compound?
**A.** Its Activity is 0%.
